Only some compounds are listed: those with a hit (about 2.3% of all), similar ones and a draw of the others.
TRPC6 inh: mouse TRPC6 channel inhibitors, primary screen, cell-based, HEK293, membrane potential dye | 310,000 compounds, 1.1% hits | AID 2553, 2010 | B-score at 10 µM | Short transient receptor potential channel 6 (Mus musculus), Q61143 | ACh-evoked depolarization; active compounds read low;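 active = B-score under library mean minus 3 SD, initial fluorescence not abnormally high, positive integrated signal ratio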;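 also: B-score derived from integrated fluorescence ratio over the kinetic read; more negative B-score means stronger inhibition of depolarization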
Target sequence (Q61143 whole entry, looked up): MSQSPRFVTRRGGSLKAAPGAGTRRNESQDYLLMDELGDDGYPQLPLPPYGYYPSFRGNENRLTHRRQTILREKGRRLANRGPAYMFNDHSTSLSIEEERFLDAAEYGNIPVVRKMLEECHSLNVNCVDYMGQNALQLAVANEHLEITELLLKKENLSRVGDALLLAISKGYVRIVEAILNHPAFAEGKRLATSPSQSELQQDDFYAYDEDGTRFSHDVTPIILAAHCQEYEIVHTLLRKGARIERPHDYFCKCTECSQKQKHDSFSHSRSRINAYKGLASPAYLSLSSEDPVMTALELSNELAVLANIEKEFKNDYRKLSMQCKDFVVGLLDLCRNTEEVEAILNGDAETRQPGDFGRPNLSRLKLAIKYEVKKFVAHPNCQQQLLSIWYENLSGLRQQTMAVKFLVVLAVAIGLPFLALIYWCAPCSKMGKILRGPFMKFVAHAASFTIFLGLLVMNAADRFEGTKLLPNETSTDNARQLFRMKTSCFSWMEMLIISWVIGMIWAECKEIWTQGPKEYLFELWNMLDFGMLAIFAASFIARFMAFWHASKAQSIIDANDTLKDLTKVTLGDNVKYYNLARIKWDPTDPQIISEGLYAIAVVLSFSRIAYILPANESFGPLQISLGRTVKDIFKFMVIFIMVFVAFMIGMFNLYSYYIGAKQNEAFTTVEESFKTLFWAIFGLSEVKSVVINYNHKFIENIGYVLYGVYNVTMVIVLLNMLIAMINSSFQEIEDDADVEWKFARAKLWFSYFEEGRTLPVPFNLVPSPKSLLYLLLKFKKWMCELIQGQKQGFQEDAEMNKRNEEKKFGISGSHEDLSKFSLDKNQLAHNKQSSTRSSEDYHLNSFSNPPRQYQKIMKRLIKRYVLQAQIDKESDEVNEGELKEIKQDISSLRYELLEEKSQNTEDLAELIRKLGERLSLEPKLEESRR
TRPC6 act: mouse TRPC6 channel activators, primary screen, cell-based, HEK293, membrane potential dye. B-score at 10 µM. AID 2550, 2010. HEK293-TRPC6 membrane potential dye fluorescence; active compounds read high. 310,000 compounds, 0.13% hits. Short transient receptor potential channel 6 (Mus musculus), Q61143;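 active = B-score of the integrated fluorescence ratio above library mean plus 3 SD, and starting fluorescence ratio within library mean plus 5 SD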;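 also: higher score means more depolarization so channel activation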
TRPC4 block: inhibitors of mouse TRPC4 channel, primary screen, Fluo4 calcium, HEK293 TRPC4beta/mu-opioid cells; Short transient receptor potential channel 4 (Mus musculus), Q9QUQ5; DAMGO-evoked Fluo4 calcium flux; active compounds read low; B-score at 10 µM; 300,000 compounds, 0.39% hits;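 active = B-score over 3 SD under the library average, no early fluorescence shift, positive overall ratio signal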
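Material: HEK293 cells with stable TRPC4beta plus mu-opioid receptor expression / Probe or stimulus: DAMGO in two steps, submaximal then maximal / Compound: single concentration per test compound / Technique: kinetic Fluo4 fluorescence imaging of calcium influx / Read-out: per-well B score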
TRPC4 PAM: positive allosteric modulators of TRPC4, primary screen, cell-based, mouse TRPC4beta, HEK293 mu-opioid, Fluo-4 calcium; B-score at 10 µM; DAMGO EC20, Fluo-4 Ca2+ flux; active compounds read high; 310,000 compounds, 0.42% hits; Short transient receptor potential channel 4 (Mus musculus), Q9QUQ5;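 active = B-score of calcium response area above 5 SD of library B-scores, with initial fluorescence ratio within 5 SD of library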
TRPC4 agonist: activators of mouse TRPC4 channel, primary screen, Fluo4 calcium, HEK293 TRPC4beta/mu-opioid cells. Short transient receptor potential channel 4 (Mus musculus), Q9QUQ5. B-score at 10 µM. 310,000 compounds, 0.49% hits. Fluo4 calcium fluorescence; active compounds read high;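 active = B-score above 5 SD of library B-scores, and initial fluorescence ratio not above library mean plus 5 SD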;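 also: positive B-score marks a calcium rise read as TRPC4 activation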
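Technique: kinetic Fluo4 calcium fluorescence; Test system: TRPC4beta and mu-opioid receptor HEK293 stable cells; Measure: B-scored integrated calcium fluorescence ratio; Benchmarks: low control buffer alone, high control maximal DAMGO; Schedule: 45 min room-temperature Fluo4 loading, 110 s read.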
Large screens that a line does not name were inactive.

COCCNc1ccc(-c2nn(C)c(=O)c3ccccc23)cc1[N+](=O)[O-]	none
O=c1[nH]ncc(N2CCCC2)c1Cl	none
CC1(C)COCN1S(=O)(=O)c1ccc(C(=O)Nc2nnc(-c3ccc(Cl)s3)o2)cc1	TRPC4 block -5, TRPC4 agonist 111
O=[N+]([O-])c1ccccc1CNC1CCCc2ccccc21 (stereo unspecified)	TRPC4 block -6
CSc1nc(NCCCN(C)C)c2c3c(sc2n1)CN(C)CC3	TRPC6 inh -7.81
COc1cc(-c2noc(C)c2C#Cc2nccn2C)cc(OC)c1OC	none
Cc1cccc(/C(N)=N/OC(=O)COc2ccc(Cl)cc2)c1	none
CC(C)=CCN1CCN(Cc2cccc3nonc23)CC1CCO (stereo unspecified)	TRPC4 block -5
COc1ccc(C2C(C(C)=O)=C(O)C(=O)N2C)c(OC)c1 (stereo unspecified)	none
O=C1OCCN1CCNCc1cn(-c2ccc(F)cc2)nc1-c1ccccc1Cl	none
O=C1NC(c2ccccc2)=C(c2nc3ccccc3s2)C(c2ccccc2)N1 (stereo unspecified)	TRPC4 PAM 19
COc1ccc(S(=O)(=O)Nc2ncccc2C)c2ccccc12	TRPC4 PAM 11
CCCOc1nc2ccccc2cc1/C=C/C(=O)O	none
Cc1ccc(CNc2ccc3c(c2)ncn3C(C)C)cc1	TRPC4 agonist 45
O=C(N/N=C/C(Br)=C/c1ccccc1)c1ccccc1[N+](=O)[O-]	TRPC4 PAM 12
CN1CCN(S(=O)(=O)c2ccc(-c3ccc(Cl)cc3)cc2)CC1	none
CC(C)c1nc(SCC(=O)Nc2nc3c(s2)CCCC3)c2ccccc2n1	none
CC(=O)c1ccc(N2CCN(C(=O)/C=C/c3ccc(S(=O)(=O)NCc4ccco4)cc3)CC2)cc1	TRPC4 PAM 12
NC(=O)c1nsc(C(=O)N(Cc2ccco2)C(C(=O)NCc2ccccc2)c2ccc(O)cc2)c1N (stereo unspecified)	TRPC4 block -8
CSc1c(C#N)sc(=S)n1-c1ccc(C)cc1	TRPC4 block -7
Brc1ccc(CN2CCN(Cc3c[nH]c4ccccc34)CC2)cc1	none
OCCC1CN(Cc2ccc3nsnc3c2)CCN1CCc1ccccc1 (stereo unspecified)	TRPC4 agonist 43
O=C(CC1(C(=O)O)CCCC1)N1CCOCC1	none
Clc1ccc(-n2nnc(-c3cccnc3)n2)cc1Cl	none
Cc1cccc(C(=O)NNC(=S)NC(=O)c2ccccc2)c1	TRPC4 agonist 173
CCCCC(CC)C(=O)Nc1cc(C(=O)NCc2ccc(C)cc2)ccc1N1CCC2(CC1)CC(c1ccccc1)=NO2 (stereo unspecified)	none
Cc1ccc(C(C(=O)NC(C)(C)C)N(C(=O)CCC(=O)Nc2ccccn2)c2ccccc2F)cc1 (stereo unspecified)	TRPC4 block -8
COc1cc(C(=O)OCC(=O)Nc2ccc(OC(F)F)cc2)cc(OC)c1OC	none
COC(=O)c1ccc(CSc2ccc3nnc(-c4ccc(OC)c(OC)c4)n3n2)o1	none
COc1ccccc1C(=O)OC1CCCN(C)C1 (stereo unspecified)	TRPC4 PAM 10
Cc1cc(C(C)(C)C)c(O)c(C)c1CC1=NCCN1	TRPC4 PAM 17
C=CC#CC[N+]1(CC#Cc2ccccc2)CCOCC1	none
Cc1ccc(NS(=O)(=O)c2cc([N+](=O)[O-])ccc2NNC(=S)Nc2cc(C)ccc2C)c(C)c1	TRPC4 PAM 16
Cn1c(=O)c2c(=O)cc(N)[nH]c2n(C)c1=O	none
Cc1ccc(C)c(NS(=O)(=O)c2ccc(NC(=O)c3ccco3)cc2)c1	none
Clc1cc(Br)ccc1OCCn1ccnc1	TRPC4 block -6, TRPC4 agonist 84
CSc1nsc(SCC(=O)Nc2ccccc2)n1	none
CN1C(=O)C2(Nc3ccccc3-c3nc4ccccc4n32)c2ccccc21 (stereo unspecified)	TRPC4 block -6
COc1ccccc1CNc1ncc(-c2ccc(F)cc2)n1C	none
CN1CCN(C2=Nc3c(Cl)cc(Cl)c4cccc2c34)CC1	none
CC1CCCCC1NC(=O)COC(=O)/C=C/c1ccc2c(c1)OCO2 (stereo unspecified)	none
Cc1ncccc1C(=O)N1CCCC(C(=O)c2ccc3c4c(cccc24)CC3)C1 (stereo unspecified)	none
Cc1cccc(N/N=C(\C(N)=O)C2=NC(C)(C)Cc3ccccc32)c1	TRPC4 PAM 14
O=S(=O)(c1ccccc1)c1nnn2c1nc(NC1CCN(Cc3ccccc3)CC1)c1cc(Cl)ccc12	TRPC4 block -6, TRPC4 agonist 148
Cc1nc(NCCc2cnc[nH]2)c2oc3ccccc3c2n1	TRPC4 agonist 82
COc1ccc(CC(=O)Nc2cc(Cl)ccc2C(=O)O)cc1	none
O=C(Cc1cccc2ccccc12)Nc1ccc(Br)cc1C(=O)O	TRPC4 block -7
CN1CCC(CNC(=O)Nc2ccccc2)(c2ccccc2)CC1	TRPC4 agonist 172
C=CCC1(N(C(C)=O)c2ccccc2)CCCCC1	none
Fc1ccc(-c2nnc(CN3CCN(c4ncc(C(F)(F)F)cc4Cl)CC3)o2)cc1	TRPC4 agonist 109
CCS(=O)(=O)N1Cc2ccccc2CC1C(=O)Nc1nc2ccccc2[nH]1 (stereo unspecified)	none
CCc1nc(SCC(=O)NC2CCCC2)c2oc3ccccc3c2n1	none
Cc1ccc(Oc2cc(NC(=O)CCCn3nc([N+](=O)[O-])cc3C)cc([N+](=O)[O-])c2)cc1	none
O=C(Nc1ccc2c(c1)CCC2)c1ccc(Cl)nc1	TRPC4 block -6
Cc1ccc(-n2cc(CNCCCn3cccn3)c(-c3cccc(C)c3)n2)cc1	TRPC4 agonist 43
OCCNCc1cc(Br)ccc1OCc1ccc(Cl)cc1Cl	TRPC4 block -8
CC1(c2ccc(OC(F)F)cc2)NC(=O)N(CC(=O)Nc2ccc3c(c2)OCO3)C1=O (stereo unspecified)	TRPC4 PAM 12, TRPC4 agonist 89
COc1cc(C2N(c3ccc(Cl)cc3)C(=O)C3CCCN32)cc(OC)c1OC (stereo unspecified)	none

Source: PubChem
